# Assay outcomes as filed in PubChem.
# Only some compounds are listed: those with a hit (about 1.5% of all), similar ones and a draw of the others.
# aDG glyco act: increases alpha dystroglycan glycosylation | Pro5-aDG cells, alpha-DG glycosylation AlphaScreen (IIH6); 0% Pro5, 100% B10-LARGE cell signal | activation, % at 10 µM | 360,000 compounds, 0.22% hits | AID 624168;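 active = activation of at least 8% versus controls, or a plate z-score of at least 8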;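 note: Pro5 are CHO cells carrying HIG-tagged alpha-DG that lacks glycosylation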
# CSN inh: CSN deneddylation inhibition; inhibition, % at 12.5 µM; 360,000 compounds, 0.38% hits; AID 651999; Q92905; Purified CSN, SCF-Nedd8-OG deneddylation, fluorescence polarization;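 active = pattern-corrected inhibition above about 35%, with an unprinted fluorescence ratio check between 0.5 and 1.5, limit read from the data, passing the limit was not always enough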;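 note: 0% = enzyme with substrate and 100% = substrate without enzyme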
#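 Assay system: purified human Csn5 enzyme expressed in HEK293T cells; Input: 0.24 nM Csn5 enzyme, final concentration; Reagent: 10 nM SCFSkp2-Nedd8OG; Compound dosing: 12.5 µM single point; Times: reaction 90 min, room temperature; Technique: fluorescence polarization readout.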
# Rev-erbA mod: modulators of human Rev-erb alpha DNA binding. P20393. Rev-erbα–FITC-DNA binding, fluorescence polarization, 90 min. activity, % at 10 µM. 370,000 compounds, 0.79% hits. AID 1259318;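 active = activity above about 14%, limit read from the data; passing the limit was not always enough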;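 note: 0% = DMSO wells with 35 nM protein and 100% = DMSO wells with 750 nM protein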
# Target sequence (P20393 whole entry, looked up): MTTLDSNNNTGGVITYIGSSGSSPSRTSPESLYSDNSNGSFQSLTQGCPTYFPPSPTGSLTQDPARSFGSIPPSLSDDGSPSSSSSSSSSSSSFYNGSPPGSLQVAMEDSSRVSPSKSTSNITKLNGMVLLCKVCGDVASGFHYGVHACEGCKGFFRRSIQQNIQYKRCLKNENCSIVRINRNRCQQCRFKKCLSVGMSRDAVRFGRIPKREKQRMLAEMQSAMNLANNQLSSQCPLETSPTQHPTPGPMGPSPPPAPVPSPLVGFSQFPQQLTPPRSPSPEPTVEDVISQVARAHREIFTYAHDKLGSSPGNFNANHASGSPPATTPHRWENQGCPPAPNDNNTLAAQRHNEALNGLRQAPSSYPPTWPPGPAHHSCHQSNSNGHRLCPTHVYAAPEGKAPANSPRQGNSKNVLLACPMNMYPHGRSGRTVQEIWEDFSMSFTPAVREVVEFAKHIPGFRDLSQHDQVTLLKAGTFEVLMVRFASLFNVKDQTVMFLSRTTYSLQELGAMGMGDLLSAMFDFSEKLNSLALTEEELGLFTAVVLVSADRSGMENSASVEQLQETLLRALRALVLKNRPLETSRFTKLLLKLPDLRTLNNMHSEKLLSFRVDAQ
# HNF4A DNA FP: change in binding of human HNF4 alpha to DNA; P41235; 360,000 compounds, 0.3% hits; AID 1224865; HNF4a-FITC DNA binding, fluorescence polarization, 1 h; activity change, % at 10 µM; in the data active = activity change above about 30%, passing the limit was not always enough
# Rev-erbA confirm: Rev-erb alpha (human) modulation, hit confirmation; AID 1259319; shares compounds with Rev-erbA mod; Rev-erb alpha FITC-DNA binding, fluorescence polarization, 90 min; activation, % at 25 µM; 3,000 compounds, 61% hits;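 active = activation at or above a set limit, or at least 3 SD above the negative control mean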;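 note: 0% = 35 nM protein with DMSO and 100% = 750 nM protein high control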
# RORg DNA counter: affects RORgamma DNA binding in a Rev-erb alpha counter-screen; shares compounds with Rev-erbA mod; purified RORgamma protein-FITC-DNA binding, fluorescence polarization; 910 compounds, 8% hits; IC50, µM;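 active = Compounds whose fitted half-maximal concentration for disrupting protein-DNA binding is below 10 micromolar; the record names Rev-erb in its text, so the target is in doubt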
# Active calls of the source: *; i = inactive; . = not tested or not shown.
SMILES,aDG glyco act,CSN inh,Rev-erbA mod,HNF4A DNA FP,Rev-erbA confirm,others
COC(=O)c1ccc(COc2ccc3c4c(c(=O)oc3c2)CCC4)o1,0.1,2.9,33.9*,-3.0,1.2,
Cc1ccccc1NC(=O)CSc1nc2c(c(-c3ccco3)c1C#N)CCCC2,0.0,-1.5,15.1,-0.3,.,
COc1ccc(CNC(=O)c2cc3ccccc3oc2=O)cc1,0.2,-0.3,-2.8,2.8,.,
CSc1sc(-c2nnc(SCC(=O)Nc3ccc(Cl)cc3)n2C)c2c1C=CCC2,0.0,0.7,33.2*,4.1,6.7,
CCOC(=O)CC[C@@H]1CC[C@]2(CCCN(Cc3ccc(Cl)cc3)C2)O1,.,.,-5.4,.,.,
CCOC(=O)/C(C#N)=C/c1cc2ccccc2nc1N1CCCCC1,0.1,11.5,43.3*,16.9,43.0*,RORg DNA counter=>40
COc1ccccc1C(=O)Nc1nc2ccc(S(C)(=O)=O)cc2s1,-0.3,-1.8,49.0*,-1.8,31.4*,
COc1cc(-c2cc(-c3ccccc3)nc(SCC(=O)Nc3nccs3)c2C#N)cc(OC)c1OC,-0.3,4.4,72.1*,0.2,14.9,
COc1ccc2oc(/C=C/N(C)C)c(C(=O)c3ccc(Cl)cc3)c2c1,0.0,-0.9,-1.1,9.1,.,
COc1ccc(-c2noc(C3CCCN(C(=O)NC4CCC(C)CC4)C3)n2)cc1 (stereo not drawn),.,.,-0.5,.,.,
CCn1cc(C2N3CC4(C)CN2CC(C)(C3)C4=O)c2ccccc21 (stereo not drawn),0.3,-6.0,50.0*,-0.9,56.1*,RORg DNA counter=i
CCN(CC)S(=O)(=O)c1ccc(F)cc1,0.2,-3.7,36.6*,2.7,6.0,
CCSc1nc(N)c(C#N)c(-c2ccccc2Cl)c1C#N,0.3,-4.6,24.9*,-1.4,22.3*,
CC(=O)OCC(=O)[C@@]1(O)[C@H](OC(C)=O)CC2C3CCC4=CC(=O)C=C[C@]4(C)[C@@]3(F)[C@@H](O)C[C@@]21C (stereo partly drawn),.,.,-9.2,.,.,
O=c1[nH]c(SCCOc2ccccc2)nc2ccccc12,0.2,-3.1,45.7*,1.8,25.1*,
O=S1(=O)c2ccc(Br)cc2OC[C@@H](Cc2ccccc2)N1Cc1cn(CCC2OCCO2)nn1,.,.,5.4,.,.,
CC[C@H]1CN2CCc3cc(OC)c(OC)cc3C2C[C@@H]1CC1NCCc2cc(OC)c(OC)cc21 (stereo partly drawn),.,.,3.1,.,.,
c1cnc(SCC2CCCCC2)c(-c2nc3ccccc3[nH]2)c1,.,.,31.7*,.,32.6*,RORg DNA counter=>40
O=C(CN1CCC(NC(=O)NC2CCCC2)CC1)Nc1ccc2c(c1)OCCO2,.,.,1.1,.,.,
Cc1ccc(-c2cc(C(=O)NCc3cnn(C)c3C)c3cc(Br)ccc3n2)cc1,-0.3,6.4,31.8*,-0.2,10.8,
Cc1cc(-c2nc3cccnc3s2)ccc1NS(=O)(=O)c1ccc2c(c1)OCCO2,0.9,-4.1,25.0*,5.9,-4.3,
O=S(=O)(Nc1nc2ccccc2nc1N1CCN(c2ccccc2)CC1)c1ccc(F)cc1,-0.1,-3.4,1.7,-10.8,.,
C=CCSc1nc(N)c(C#N)c(-c2ccc(C)cc2)c1C#N,-0.3,0.5,16.7,0.2,.,
CN(CC(=O)Nc1ccc(F)cc1)C(=O)CCc1nc2sc3c(c2c(=O)[nH]1)CCCC3,-0.1,15.1,16.0,6.4,.,
O=C(Cn1sc2ccccc2c1=O)Nc1ccccc1,-0.4,-4.6,15.2*,-0.7,-3.9,
SMILES,aDG glyco act,CSN inh,Rev-erbA mod,HNF4A DNA FP,Rev-erbA confirm,others
Cc1ccc(OCCn2c(NC(=O)c3ccco3)nc3ccccc32)cc1,0.7,0.1,29.8*,4.7,12.7,
Cc1coc2cc3oc(=O)c(Cc4ccccc4)c(C)c3cc12,0.0,-14.5,32.1*,0.8,42.6*,RORg DNA counter=>40
CN(C)CCNc1ccc2ncn3c4ccc(O)cc4c(=O)c1c23,0.0,-59.2,19.8*,-153.5,24.0*,
O=C(Nc1nc2c(s1)CCCC2)c1cccc(S(=O)(=O)N2CCCc3ccccc32)c1,-0.2,-10.8,4.6,5.2,.,
COC(=O)[C@]12C[C@H](CC(=O)NCc3ccc(OC)c(OC)c3)C(=O)N(Cc3cccc4ccccc34)C1=C[C@H](COCc1ccccc1)O[C@@H]2C,.,.,-1.1,.,.,
COc1nnc(-c2ccc(C)c(S(N)(=O)=O)c2)c2ccccc12,0.0,0.1,1.6,-1.7,.,
O=C(CSc1nnc(-c2ccccn2)n1-c1ccccc1)Nc1ccc2c(c1)OCCO2,.,.,4.2,.,.,
COC(=O)[C@]12C[C@H](CC(=O)N3CCOCC3)C(=O)N(CCc3ccc(OC)c(OC)c3)C1=C[C@H](C1CCCC1)O[C@@H]2C,.,.,5.9,.,.,
